From ChEMBL document CHEMBL3232902, “PMPA and PMEA prodrugs for the treatment of HIV infections and human papillomavirus (HPV) associated neoplasia and cancer” (Eur J Med Chem, 2014)

Tests used:
[1] = tested on: Human immunodeficiency virus 1; assay: Antiviral activity against Human immunodeficiency virus 1 3B infected in human CEM cells assessed as inhibition of virus-induced giant cell formation after 4 to 5 days by microscopic analysis; format: functional, organism-based, CCRF-CEM
In short: (§1)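 CEM cells (~3×10^5/mL) were infected with 100 CCID50/mL HIV-1 IIIB or HIV-2 ROD with compound dilutions. After 4–5 days at 37°C, syncytium formation was scored microscopically. EC50 is the concentration inhibiting giant cell formation by 50%.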

L1210 = assay: Cytostatic activity against mouse L1210 cells after 48 hrs by coulter counting analysis; format: functional, cell-based
In short: (§2)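 (5-7.5)×10^4 cells/well were incubated with compound at 37°C, for 48 h (L1210) or 72 h (CEM, HeLa), then counted by Coulter counter. IC50 is the concentration inhibiting proliferation by 50%.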

Vaccinia virus = assay: Antiviral activity against Vaccinia virus Lederle infected in HEL cells assessed as inhibition of virus-induced cytopathicity; format: functional, organism-based; conditions: Orthopoxvirus vaccinia
In short: (§3)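 Confluent HEL cell cultures were inoculated with 100 CCID50 of virus in the presence of varying compound concentrations. Cytopathicity or plaque formation was scored once untreated infected controls reached completion. EC50 is the concentration inhibiting virus-induced cytopathicity by 50%.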

HeLa [2] = assay: Cytostatic activity against human HeLa cells after 72 hrs by coulter counting analysis; format: functional, cell-based; in short: as §2
Human alphaherpesvirus 2 = assay: Antiviral activity against Herpes simplex virus G infected in HEL cells assessed as inhibition of virus-induced cytopathicity; format: functional, organism-based, strain G; in short: as §3
[3] = (§4) Cytotoxicity against human CEM cells; format: cell-based, CCRF-CEM; conditions: CEM (CCRF-CEM) cells
CCRF-CEM [4] = assay: Cytostatic activity against human CEM cells after 72 hrs by coulter counting analysis; format: functional, cell-based; in short: as §2
[5] = tested on: Human immunodeficiency virus 2; assay: Antiviral activity against Human immunodeficiency virus type 2 ROD infected in human CEM cells assessed as inhibition of virus-induced giant cell formation after 4 to 5 days by microscopic analysis; format: functional, organism-based, ISOLATE ROD, CCRF-CEM; in short: as §1
Human alphaherpesvirus 1 [6] = assay: Antiviral activity against thymidine kinase-deficient acyclovir-resistant Herpes simplex virus KOS infected in HEL cells assessed as inhibition of virus-induced cytopathicity; format: functional, organism-based; conditions: Human alphaherpesvirus 1, KOS; in short: as §3
Human alphaherpesvirus 1 [7] = assay: Antiviral activity against Herpes simplex virus KOS infected in HEL cells assessed as inhibition of virus-induced cytopathicity; format: functional, organism-based; in short: as §3
[8] = Prodrug activation assessed as carboxypeptidase Y (unknown origin)-mediated aminoacyl phosphonamidate ester formation at 3 mg at 25 degC up to 12 hrs by [31P]-NMR analysis
In short: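 Compound (3.0 mg) in acetone-d6 plus Trizma buffer pH 7.6 was recorded by 31P NMR at 25°C as control. Carboxypeptidase Y (0.1 mg in Trizma) was then added, and spectra were taken every 7 min over 12 h at 25°C.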

[9] = Cytotoxicity against HEL cells assessed as change in cellular morphology by microscopic analysis; format: cell-based; conditions: human, read-out: MIC
In short: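 Uninfected HEL monolayers were exposed to compound. Minimal cytotoxic concentration is the concentration causing microscopically visible alteration of cell morphology.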

[10] = Antiproliferative activity against human C33A cells after 72 hrs by flow cytometric analysis; format: cell-based, C-33-A
In short: (§5)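 SiHa (HPV16+), HeLa (HPV18+) and C33A (HPV-) cervical carcinoma lines grown in DMEM with 10% FBS at 37°C, 5% CO2. Seeded 4×10^3 cells/well and left to adhere 24 h. Treated in triplicate with 1, 10 and 100 μM of compound formulated in ~1% DMSO/PBS pH 7.4.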

HeLa [11] = assay: Antiproliferative activity against human HeLa cells infected with HPV-18 after 72 hrs by flow cytometric analysis; format: functional, cell-based; conditions: hela; in short: as §5
SiHa = assay: Antiproliferative activity against human SiHa cells infected with HPV-16 after 72 hrs by flow cytometric analysis; format: functional, cell-based; in short: as §5
CCRF-CEM [12] = assay: as §4; format: cell-based; conditions: ccrf-cem
[13] = Human immunodeficiency virus 1, 3B, CCRF-CEM
[14] = Human alphaherpesvirus 2, strain G, HEL
[15] = Human immunodeficiency virus 2, ISOLATE ROD, CCRF-CEM
[16] = Human alphaherpesvirus 1, KOS, HEL

| Compound | EC50 [1, 13] | IC50 (L1210; Mus musculus, L1210, 48 h) | EC50 (Vaccinia virus) | IC50 (HeLa [2]; Homo sapiens, HeLa, 72 h) | EC50 (Human alphaherpesvirus 2; [14]) | CC50 [3] | IC50 (CCRF-CEM [4]; Homo sapiens, CCRF-CEM, 72 h) | EC50 [5, 15] | EC50 (Human alphaherpesvirus 1 [6]) | EC50 (Human alphaherpesvirus 1 [7]; [16]) | MCC [9] | further results |
| --- | --- | --- | --- | --- | --- | --- | --- | --- | --- | --- | --- | --- |
| C[C@H](NP(=O)(COCCn1cnc2c(N)ncnc21)Oc1cccc2c1CCCC2)C(=O)OCC(C)(C)C (stereo not given in full) | 0.017 µM | 0.026 µM | 1.3 µM | 0.45 µM | 0.05 µM | 0.019 µM | 0.019 µM | 0.007 µM | 0.12 µM | 0.13 µM | > 100 µM | Drug metabolism [8]: metabolite_detected |
| C[C@H](Cn1cnc2c(N)ncnc21)OCP(=O)(N[C@@H](C)C(=O)OCc1ccccc1)Oc1cccc2ccccc12 (stereo not given in full) | 0.019 µM | 3.7 µM | 5.5 µM | 11 µM | 0.7 µM | 4.4 µM | 4.4 µM | 0.011 µM | 0.8 µM | 1.3 µM | > 100 µM | – |
| C[C@H](Cn1cnc2c(N)ncnc21)OCP(=O)(N[C@@H](C)C(=O)OCC(C)(C)C)Oc1cccc2ccccc12 (mixture of isomers) | – | – | – | – | – | – | – | – | – | – | – | EC50 ([1]; ccrf-cem): 0.003 µM; IC50 (L1210; l1210): 2.2 µM; IC50 ([10]; c-33-a): 6 µM; IC50 (HeLa [2]; hela): 12 µM; IC50 (HeLa [11]): 6.2 µM; EC50 (Human alphaherpesvirus 2; hel): 0.8 µM; IC50 (SiHa): 7.8 µM; CC50 (CCRF-CEM [12]): 3.9 µM; IC50 (CCRF-CEM [4]; ccrf-cem): 3.9 µM; EC50 ([5]; ccrf-cem): 0.004 µM; EC50 (Human alphaherpesvirus 1 [7]; hel): 2 µM |
| Nc1ncnc2c1ncn2CCOCP(=O)(O)O [ADEFOVIR] | 8.4 µM | 3 µM | – | 181 µM | 6.3 µM | ≥ 50 µM | 24 µM | 8.2 µM | 7 µM | 4.7 µM | > 100 µM | IC50 ([10]; Homo sapiens, C-33-A, 72 h): 7.8 µM |
